Here are results for 30 compounds from PubChem BioAssay AID652011 (Sanford-Burnham Center for Chemical Genomics, 2013).

Molecules are shown by their SMILES. Values joined by “and” are separate entries in the source; they are usually repeats but may differ in a detail not shown here. Equal values may be shown once.

Chain of Hypoxia-inducible factor 1-alpha (Homo sapiens) (Q16665 whole entry, looked up): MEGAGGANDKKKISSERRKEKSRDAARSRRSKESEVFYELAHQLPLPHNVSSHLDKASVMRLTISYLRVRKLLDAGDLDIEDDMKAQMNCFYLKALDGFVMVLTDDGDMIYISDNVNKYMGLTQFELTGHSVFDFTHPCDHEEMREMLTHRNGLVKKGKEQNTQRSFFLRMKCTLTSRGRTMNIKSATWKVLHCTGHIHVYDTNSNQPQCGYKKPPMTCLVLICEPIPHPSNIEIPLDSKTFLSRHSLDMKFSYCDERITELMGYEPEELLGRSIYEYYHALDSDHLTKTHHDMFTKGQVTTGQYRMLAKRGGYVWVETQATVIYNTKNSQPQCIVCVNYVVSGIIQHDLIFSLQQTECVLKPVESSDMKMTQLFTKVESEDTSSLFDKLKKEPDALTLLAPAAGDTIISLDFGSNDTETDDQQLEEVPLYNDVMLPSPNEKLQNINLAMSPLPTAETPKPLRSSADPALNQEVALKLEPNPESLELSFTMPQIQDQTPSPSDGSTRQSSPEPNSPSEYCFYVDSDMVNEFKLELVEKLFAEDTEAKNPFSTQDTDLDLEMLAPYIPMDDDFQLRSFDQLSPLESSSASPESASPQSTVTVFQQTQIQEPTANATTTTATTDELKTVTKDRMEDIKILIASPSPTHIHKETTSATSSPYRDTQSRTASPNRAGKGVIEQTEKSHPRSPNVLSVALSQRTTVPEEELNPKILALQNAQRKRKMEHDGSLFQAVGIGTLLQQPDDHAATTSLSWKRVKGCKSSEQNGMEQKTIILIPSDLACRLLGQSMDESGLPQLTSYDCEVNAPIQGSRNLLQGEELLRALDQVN

The test concerns the target Hypoxia-inducible factor 1-alpha (Homo sapiens) (UniProt Q16665). Nature of the test: HIF reporter inhibition across pancreatic and renal lines – cell-based, luminescence, MIAPaCa-2, 786-0, panel, SAR follow-up (AID 652011). The conditions noted are these: MIAPaCa-2/PANC HIF reporter, luciferase luminescence, desferoxamine, overnight, HIF1a, run 2; at 99 µM (top of the series). An outline of the steps:
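Probe or stimulus – desferoxamine stimulus · Times – overnight compound incubation at 37 °C, 10 min reagent · Doses – compounds from 10 mM and 0.3125 mM stocks, 1% DMSO final · Technique – luminescence, One-Glo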
With `CCCNC(=O)CCc1nc(-c2ccc(C(C)(C)C)cc2)no1`, the inhibition came to 9.39%.
On to `CCc1ccc(-c2noc(CCC(=O)NC(C)CC)n2)cc1` (stereo not given), for which the inhibition is -24.3%.
Take `CC(C)(C)c1ccc(-c2noc(CCC(=O)Nc3ccccc3)n2)cc1`: the inhibition is 60.5%.
`CCNC(=O)CCc1nc(-c2ccc(C(C)C)cc2)no1`: the inhibition is -15.6%.
For `CC(C)(C)NC(=O)CCc1nc(-c2ccccc2)no1`, the inhibition is -36.5%.
As to `CC(C)(C)c1ccc(-c2noc(CCC(N)=O)n2)cc1`, the inhibition is 31.2% and -6.5%.
Turning to `O=C(O)CCc1nc(-c2ccccc2)no1`, the inhibition came to 16.7%.
On to `CCc1ccc(-c2noc(CCC(=O)NC(C)(C)C)n2)cc1`, for which the inhibition was -0.564%.
In the case of `CCNC(=O)CCc1nc(-c2ccccc2Cl)no1`, the inhibition was -3.81%.
For `CCNC(=O)CCc1nc(-c2cccc(F)c2)no1`, the inhibition is -31.8%.
`CCNC(=O)CCc1nc(-c2ccc(C(C)(C)C)cc2)no1`: the inhibition was 10.5% and -4.06%.
Next, `CC(C)(C)c1ccc(-c2noc(CCC(=O)Nc3cccc([N+](=O)[O-])c3)n2)cc1`: 91.4%.
As to `CC(C)(C)c1ccc(-c2noc(CCC(=O)N3CCOCC3)n2)cc1`, the inhibition was -1.55%.
Regarding `CNC(=O)CCc1nc(-c2ccc(C(C)(C)C)cc2)no1`, the inhibition is 18.4%.
As to `COc1cccc(NC(=O)CCc2nc(-c3ccc(C(C)(C)C)cc3)no2)c1`, the inhibition was found to be 81.2%.
On to `CC(C)NC(=O)CCc1nc(-c2ccc(C(C)(C)C)cc2)no1`, for which the inhibition is 26.5%.
Next, `CCNC(=O)CCc1nc(-c2ccc(CC)cc2)no1`: -31.3%; `COc1ccccc1NC(=O)CCc1nc(-c2ccc(C(C)(C)C)cc2)no1`: 81.3%.
With `CNC(=O)CCc1nc(-c2ccc(Cl)cc2)no1`, the inhibition was -33.8%.
Regarding `CC(C)(C)c1ccc(-c2noc(CCC(=O)NCc3ccco3)n2)cc1`, the inhibition was 93.7% and 85.5%.
In the case of `CC(C)(C)c1ccc(-c2noc(CCC(=O)Nc3cccnc3)n2)cc1`, the inhibition came out at 85.6%.
Regarding `CC(C)c1ccc(-c2noc(CCC(=O)NC3CC3)n2)cc1`, the inhibition is -9.97%.
For `CCCCc1ccc(-c2noc(CCC(=O)NC(C)(C)C)n2)cc1`, the inhibition came out at 93%.
Turning to `CC(C)(C)c1ccc(-c2noc(CCC(=O)NC3CCCCC3)n2)cc1`, the inhibition amounted to 55.9%.
Consider `COC(=O)CCc1nc(-c2ccc(C(C)(C)C)cc2)no1`, for which the inhibition is 93.8%.
Regarding `CC(C)(C)c1ccc(-c2noc(CCC(=O)N3CCCCC3)n2)cc1`, the inhibition came to 103%.
To `CCCCc1ccc(-c2noc(CCC(=O)NCC)n2)cc1` belongs 17.4%; to `CCc1ccc(-c2noc(CCC(=O)NC3CC3)n2)cc1`, -49.4%; to `CC(C)CNC(=O)CCc1nc(-c2ccc(C(C)(C)C)cc2)no1`, 2.19%.
Consider `CC(C)(C)c1ccc(-c2noc(CCC(=O)NC3CCC3)n2)cc1`, for which the inhibition was found to be 54.4%.
